In ChEMBL document CHEMBL1121917, “Structure--activity relationships in a broad-spectrum anthelmintic series. Acid chloride phenylhydrazones. 1. Aryl substitutions and chloride variations” (1981):

Assays:
Mus musculus [1] = organism: Mus musculus; experiment: Percent clearance of Nematospiroides dubius from mouse after oral treatment of 0.12 mg/mouse/day; type: functional
Method in brief: (§1)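 Mice naturally carrying Syphacia obvelata were experimentally infected with Nematospiroides dubius and Hymenolepis nana, then grouped after a 2-week prepatency. Finely ground compound was suspended in aqueous 0.10% carboxymethylcellulose, 0.04% polysorbate 80 and 0.0042% polyparaben, and 0.1 mL was given orally by cannula once daily for 4 days to five mice. Necropsy followed 2 days later, scoring presence or absence of each parasite. Control clearance was subtracted from the treated clearance.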

Mus musculus [2] = organism: Mus musculus; experiment: Percent clearance of Hymenolepis nana from mouse after oral treatment of 0.12 mg/mouse/day; type: functional; method in brief: as §1

Work on `Cc1cccc(/C(Cl)=N/Nc2ccccc2)c1` yielded a Parasite_Clearance (Mus musculus [1]) of 0% and a Parasite_Clearance (Mus musculus [2]) of 0%.
